Assay results reported in ChEMBL document CHEMBL3046529, “Chiral gamma-aryl-1H-1,2,4-triazole derivatives as highly potential antifungal agents: Design, synthesis, structure, and in vitro fungicidal activities” (J Agric Food Chem, 2008).

Legend:
[1] = system: Colletotrichum gossypii; assay: In vitro fungicidal activity against Colletotrichum gossypii assessed as mycelial growth inhibition at 100 mg/l at 26 degC after 48 hr by agar diffusion assay; type: functional; conditions: read-out: GI
Method in brief: (§1)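 Compound is dissolved in DMF and added aseptically to autoclaved agar that has cooled to about 45-50 °C, giving 100 mg/L in the medium. Solvent never exceeds […]. Plain medium is the blank. A 5 mm mycelial plug, cut from the margin of an actively growing colony, goes in the plate centre. Three replicate plates are sealed and kept at 26 °C in darkness. Colony diameter is read at 48 h. Inhibition % = (control − treated diameter)/control diameter.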

[2] = system: Dothiorella gregaria; assay: In vitro fungicidal activity against Dothiorella gregaria assessed as mycelial growth inhibition at 100 mg/l at 26 degC after 48 hr by agar diffusion assay; type: functional; conditions: read-out: GI; method in brief: as §1
[3] = system: Fusarium graminearum; assay: In vitro fungicidal activity against Fusarium graminearum assessed as mycelial growth inhibition at 100 mg/l at 26 degC after 48 hr by agar diffusion assay; type: functional; conditions: read-out: GI; method in brief: as §1
[4] = system: Botrytis cinerea; assay: In vitro fungicidal activity against Botryotinia fuckeliana assessed as mycelial growth inhibition at 100 mg/l at 26 degC after 48 hr by agar diffusion assay; type: functional; conditions: read-out: GI; method in brief: as §1
[5] = system: Rhizoctonia solani; assay: In vitro fungicidal activity against Rhizoctonia solani assessed as mycelial growth inhibition at 100 mg/l at 26 degC after 48 hr by agar diffusion assay; type: functional; conditions: read-out: GI; method in brief: as §1
[6] = system: Fusarium oxysporum; assay: In vitro fungicidal activity against Fusarium oxysporum assessed as mycelial growth inhibition at 100 mg/l at 26 degC after 48 hr by agar diffusion assay; type: functional; conditions: read-out: GI; method in brief: as §1
[7] = system: Colletotrichum gossypii; assay: In vitro fungicidal activity against Colletotrichum gossypii assessed as mycelial growth inhibition at 26 degC after 48 hr by agar diffusion assay; type: functional, organism-based
[8] = system: Dothiorella gregaria; assay: In vitro fungicidal activity against Dothiorella gregaria assessed as mycelial growth inhibition at 26 degC after 48 hr by agar diffusion assay; type: functional, organism-based
[9] = system: Fusarium graminearum; assay: In vitro fungicidal activity against Fusarium graminearum assessed as mycelial growth inhibition at 26 degC after 48 hr by agar diffusion assay; type: functional, organism-based
[10] = system: Botrytis cinerea; assay: In vitro fungicidal activity against Botryotinia fuckeliana assessed as mycelial growth inhibition at 26 degC after 48 hr by agar diffusion assay; type: functional, organism-based
[11] = system: Rhizoctonia solani; assay: In vitro fungicidal activity against Rhizoctonia solani assessed as mycelial growth inhibition at 26 degC after 48 hr by agar diffusion assay; type: functional, organism-based
[12] = system: Fusarium oxysporum; assay: In vitro fungicidal activity against Fusarium oxysporum assessed as mycelial growth inhibition at 26 degC after 48 hr by agar diffusion assay; type: functional, organism-based
[13] = system: Colletotrichum gossypii; assay: In vitro fungicidal activity against Colletotrichum gossypii assessed as mycelial growth inhibition at 50 mg/l at 26 degC after 48 hr by agar diffusion assay; type: functional; conditions: read-out: GI
[14] = system: Dothiorella gregaria; assay: In vitro fungicidal activity against Dothiorella gregaria assessed as mycelial growth inhibition at 50 mg/l at 26 degC after 48 hr by agar diffusion assay; type: functional; conditions: read-out: GI
[15] = system: Fusarium graminearum; assay: In vitro fungicidal activity against Fusarium graminearum assessed as mycelial growth inhibition at 50 mg/l at 26 degC after 48 hr by agar diffusion assay; type: functional; conditions: read-out: GI
[16] = system: Botrytis cinerea; assay: In vitro fungicidal activity against Botryotinia fuckeliana assessed as mycelial growth inhibition at 50 mg/l at 26 degC after 48 hr by agar diffusion assay; type: functional; conditions: read-out: GI
[17] = system: Rhizoctonia solani; assay: In vitro fungicidal activity against Rhizoctonia solani assessed as mycelial growth inhibition at 50 mg/l at 26 degC after 48 hr by agar diffusion assay; type: functional; conditions: read-out: GI
[18] = system: Fusarium oxysporum; assay: In vitro fungicidal activity against Fusarium oxysporum assessed as mycelial growth inhibition at 50 mg/l at 26 degC after 48 hr by agar diffusion assay; type: functional; conditions: read-out: GI

Row | SMILES | inhibition of growth at 100 µg/mL [1] [%] | inhibition of growth at 100 µg/mL [2] [%] | inhibition of growth at 100 µg/mL [3] [%] | inhibition of growth at 100 µg/mL [4] [%] | inhibition of growth at 100 µg/mL [5] [%] | inhibition of growth at 100 µg/mL [6] [%] | EC50 [7] [µM] | EC50 [8] [µM] | EC50 [9] [µM] | EC50 [10] [µM] | EC50 [11] [µM] | EC50 [12] [µM] | inhibition of growth at 50 µg/mL [13] [%] | inhibition of growth at 50 µg/mL [14] [%] | inhibition of growth at 50 µg/mL [15] [%] | inhibition of growth at 50 µg/mL [16] [%] | inhibition of growth at 50 µg/mL [17] [%] | inhibition of growth at 50 µg/mL [18] [%]
1 | CCCC[C@H](CCn1cncn1)c1ccccc1 | 87 | 100 | 71 | 91 | 90 | 66 | – | – | – | – | – | – | – | – | – | – | – | –
2 | CCC[C@@H](CCn1cncn1)c1ccc(OC)cc1 | 90 | 93 | 76 | 92 | 90 | 75 | – | – | – | – | – | – | – | – | – | – | – | –
3 | CC[C@H](CCn1cncn1)c1ccc(OC)cc1 | 55 | 82 | 66 | 30 | 60 | 65 | – | – | – | – | – | – | – | – | – | – | – | –
4 | CCC[C@H](CCn1cncn1)c1ccccc1 | 92 | 100 | 83 | 98 | 97 | 80 | – | – | – | – | – | – | – | – | – | – | – | –
5 | CC(C)(C)C(=O)C(Oc1ccc(Cl)cc1)n1cncn1 (configuration not stated) [TRIADIMEFON] | 100 | 71 | 76 | 96 | 100 | 97 | 19 | 317 | 163 | 41 | 14 | 40 | 97 | 14 | 59 | 78 | 91 | 91
6 | CC[C@H](CCn1cncn1)c1ccc(F)cc1 | 78 | 82 | 63 | 36 | 82 | 50 | – | – | – | – | – | – | – | – | – | – | – | –
7 | CC[C@@H](CCn1cncn1)c1ccc(F)cc1 | 65 | 75 | 56 | 52 | 85 | 60 | – | – | – | – | – | – | – | – | – | – | – | –
8 | CCCC[C@@H](CCn1cncn1)c1ccc(F)cc1 | 95 | 97 | 83 | 96 | 100 | 96 | 63 | 79 | 104 | 56 | 49 | 109 | 85 | 71 | 70 | 81 | 88 | 88
9 | CCCC[C@@H](CCn1cncn1)c1ccccc1 | 82 | 96 | 71 | 91 | 87 | 74 | – | – | – | – | – | – | – | – | – | – | – | –
10 | CCC[C@H](CCn1cncn1)c1ccc(F)cc1 | 95 | 100 | 85 | 71 | 90 | 82 | – | – | – | – | – | – | – | – | – | – | – | –
11 | CC[C@@H](CCn1cncn1)c1ccccc1 | 50 | 60 | 63 | 52 | 75 | 55 | – | – | – | – | – | – | – | – | – | – | – | –
12 | CCC[C@@H](CCn1cncn1)c1ccccc1 | 75 | 67 | 52 | 44 | 78 | 55 | – | – | – | – | – | – | – | – | – | – | – | –
13 | CC[C@@H](CCn1cncn1)c1ccc(Cl)cc1 | 85 | 80 | 73 | 84 | 83 | 80 | – | – | – | – | – | – | – | – | – | – | – | –
14 | CC[C@H](CCn1cncn1)c1ccccc1 | 70 | 81 | 60 | 52 | 80 | 60 | – | – | – | – | – | – | – | – | – | – | – | –
15 | CCCC[C@H](CCn1cncn1)c1ccc(F)cc1 | 100 | 100 | 95 | 100 | 100 | 100 | 61 | 15 | 66 | 61 | 36 | 112 | 100 | 100 | 89 | 100 | 99 | 99
16 | CCCC[C@H](CCn1cncn1)c1ccc(Cl)cc1 | 85 | 100 | 73 | 88 | 91 | 82 | – | – | – | – | – | – | – | – | – | – | – | –
17 | CC[C@@H](CCn1cncn1)c1ccc(OC)cc1 | 50 | 45 | 42 | 30 | 73 | 40 | – | – | – | – | – | – | – | – | – | – | – | –
18 | CCCC[C@@H](CCn1cncn1)c1ccc(Cl)cc1 | 85 | 97 | 69 | 94 | 84 | 78 | – | – | – | – | – | – | – | – | – | – | – | –
19 | CCC[C@H](CCn1cncn1)c1ccc(OC)cc1 | 80 | 90 | 66 | 60 | 78 | 90 | – | – | – | – | – | – | – | – | – | – | – | –
20 | CCC[C@@H](CCn1cncn1)c1ccc(F)cc1 | 90 | 83 | 83 | 94 | 86 | 73 | – | – | – | – | – | – | – | – | – | – | – | –
21 | CC[C@H](CCn1cncn1)c1ccc(Cl)cc1 | 97 | 93 | 76 | 94 | 85 | 91 | – | – | – | – | – | – | – | – | – | – | – | –
